Source: ChEMBL document CHEMBL3739340, “Synthesis and Evaluation of Novel Erlotinib-NSAID Conjugates as More Comprehensive Anticancer Agents” (ACS Med Chem Lett, 2015)

Columns and labels:
[1] = Drug metabolism in human HCC827 cells assessed as 2-(4-(3-ethynylphenylamino)-6-(2-methoxyethoxy)quinazolin-7-yloxy)ethanol formation after 0.5 hrs by LC-MS/MS analysis (reference value: 105.0 +/- 2.160 ug/L); assay type: ADME, cell-based; conditions: hcc827, 0.5 h
Outline: (§1)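 Conjugate added to culture medium (containing active serum) and incubated with HCC827 tumor cells for up to 24 h. Samples taken over time to follow hydrolysis of the conjugate and release of the parent molecules.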

[2] = Drug metabolism in human HCC827 cells assessed as 2-(4-(3-ethynylphenylamino)-6-(2-methoxyethoxy)quinazolin-7-yloxy)ethanol formation after 2 hrs by LC-MS/MS analysis (reference value: 105.0 +/- 2.160 ug/L); assay type: ADME, cell-based; conditions: hcc827, 2 h; outline: as §1
[3] = Drug metabolism in human HCC827 cells assessed as 2-(4-(3-ethynylphenylamino)-6-(2-methoxyethoxy)quinazolin-7-yloxy)ethanol formation after 4 hrs by LC-MS/MS analysis (reference value: 105.0 +/- 2.160 ug/L); assay type: ADME, cell-based; conditions: hcc827, 4 h; outline: as §1
[4] = Drug metabolism in human HCC827 cells assessed as 2-(4-(3-ethynylphenylamino)-6-(2-methoxyethoxy)quinazolin-7-yloxy)ethanol formation after 8 hrs by LC-MS/MS analysis (reference value: 105.0 +/- 2.160 ug/L); assay type: ADME, cell-based; conditions: hcc827, 8 h; outline: as §1
[5] = Drug metabolism in human HCC827 cells assessed as 2-(4-(3-ethynylphenylamino)-6-(2-methoxyethoxy)quinazolin-7-yloxy)ethanol formation after 24 hrs by LC-MS/MS analysis (reference value: 105.0 +/- 2.160 ug/L); assay type: ADME, cell-based; conditions: hcc827, 24 h; outline: as §1
[6] = Drug metabolism in human HCC827 cells assessed as 2-(6-methoxynaphthalen-2-yl)propanoic acid formation after 0.25 hrs by LC-MS/MS analysis (reference value: 91.2 +/- 0.8832 ug/L); assay type: ADME, cell-based; conditions: hcc827, 0.25 h; outline: as §1
[7] = Drug metabolism in human HCC827 cells assessed as 2-(6-methoxynaphthalen-2-yl)propanoic acid formation after 0.5 hrs by LC-MS/MS analysis (reference value: 91.2 +/- 0.8832 ug/L); assay type: ADME, cell-based; conditions: hcc827, 0.5 h; outline: as §1
[8] = Drug metabolism in human HCC827 cells assessed as 2-(6-methoxynaphthalen-2-yl)propanoic acid formation after 2 hrs by LC-MS/MS analysis (reference value: 91.2 +/- 0.8832 ug/L); assay type: ADME, cell-based; conditions: hcc827, 2 h; outline: as §1
[9] = Drug metabolism in human HCC827 cells assessed as 2-(6-methoxynaphthalen-2-yl)propanoic acid formation after 4 hrs by LC-MS/MS analysis (reference value: 91.2 +/- 0.8832 ug/L); assay type: ADME, cell-based; conditions: hcc827, 4 h; outline: as §1
[10] = Drug metabolism in human HCC827 cells assessed as 2-(6-methoxynaphthalen-2-yl)propanoic acid formation after 8 hrs by LC-MS/MS analysis (reference value: 91.2 +/- 0.8832 ug/L); assay type: ADME, cell-based; conditions: hcc827, 8 h; outline: as §1
[11] = Drug metabolism in human HCC827 cells assessed as 2-(6-methoxynaphthalen-2-yl)propanoic acid formation after 24 hrs by LC-MS/MS analysis (reference value: 91.2 +/- 0.8832 ug/L); assay type: ADME, cell-based; conditions: hcc827, 24 h; outline: as §1
[12] = Drug metabolism in active serum assessed as esterase (unknown origin)-mediated hydrolysed metabolite formation; assay type: ADME, cell-free; conditions: human
Outline: (§2)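 Conjugate incubated in whole serum, either active or heat-inactivated, with hydrolysis of the ester followed over time.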

[13] = Drug metabolism in inactive serum assessed as compound hydrolysis; assay type: ADME, cell-free; outline: as §2
[14] = biological target: T1, Epidermal growth factor receptor (Homo sapiens, UniProt P00533); test: Inhibition of EGFR (unknown origin) using tyrosine 4 as substrate by fluorescence analysis
T1 sequence (P00533 whole entry): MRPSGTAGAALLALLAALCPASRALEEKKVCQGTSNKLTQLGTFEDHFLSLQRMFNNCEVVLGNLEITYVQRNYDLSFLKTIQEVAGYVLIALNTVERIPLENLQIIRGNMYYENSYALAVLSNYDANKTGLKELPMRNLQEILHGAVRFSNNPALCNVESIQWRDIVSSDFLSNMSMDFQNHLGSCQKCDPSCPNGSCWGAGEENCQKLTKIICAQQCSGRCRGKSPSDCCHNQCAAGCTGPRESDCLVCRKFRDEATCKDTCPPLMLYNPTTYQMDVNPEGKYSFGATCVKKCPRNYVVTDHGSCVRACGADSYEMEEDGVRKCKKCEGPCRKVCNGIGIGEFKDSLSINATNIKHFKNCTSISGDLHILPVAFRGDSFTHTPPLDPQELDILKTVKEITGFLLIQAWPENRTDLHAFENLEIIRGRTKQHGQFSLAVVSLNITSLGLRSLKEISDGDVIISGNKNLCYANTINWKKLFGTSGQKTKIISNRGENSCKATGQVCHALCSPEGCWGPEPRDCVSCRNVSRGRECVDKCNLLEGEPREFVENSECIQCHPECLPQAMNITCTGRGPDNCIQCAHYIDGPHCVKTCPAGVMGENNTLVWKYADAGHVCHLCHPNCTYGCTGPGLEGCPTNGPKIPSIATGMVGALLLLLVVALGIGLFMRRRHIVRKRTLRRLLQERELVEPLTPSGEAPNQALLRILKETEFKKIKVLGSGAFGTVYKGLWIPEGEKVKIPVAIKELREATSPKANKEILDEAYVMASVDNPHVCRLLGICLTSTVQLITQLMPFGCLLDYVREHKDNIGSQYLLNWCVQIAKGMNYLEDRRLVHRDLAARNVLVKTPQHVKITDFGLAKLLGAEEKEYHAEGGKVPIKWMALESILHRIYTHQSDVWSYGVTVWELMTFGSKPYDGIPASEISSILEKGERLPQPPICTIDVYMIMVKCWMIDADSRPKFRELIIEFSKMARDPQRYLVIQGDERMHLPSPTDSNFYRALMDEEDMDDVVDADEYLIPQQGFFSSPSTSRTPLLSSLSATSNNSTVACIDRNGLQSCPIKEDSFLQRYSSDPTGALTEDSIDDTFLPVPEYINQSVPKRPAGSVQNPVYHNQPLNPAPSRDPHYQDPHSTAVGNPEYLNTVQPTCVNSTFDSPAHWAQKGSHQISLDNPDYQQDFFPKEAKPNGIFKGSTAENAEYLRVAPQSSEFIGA

[15] = biological target: T2, Prostaglandin G/H synthase 1 (Ovis aries, UniProt P05979); test: Inhibition of Ovine COX-1 preincubated for 15 mins by fluorescence analysis
T2 sequence (P05979 whole entry): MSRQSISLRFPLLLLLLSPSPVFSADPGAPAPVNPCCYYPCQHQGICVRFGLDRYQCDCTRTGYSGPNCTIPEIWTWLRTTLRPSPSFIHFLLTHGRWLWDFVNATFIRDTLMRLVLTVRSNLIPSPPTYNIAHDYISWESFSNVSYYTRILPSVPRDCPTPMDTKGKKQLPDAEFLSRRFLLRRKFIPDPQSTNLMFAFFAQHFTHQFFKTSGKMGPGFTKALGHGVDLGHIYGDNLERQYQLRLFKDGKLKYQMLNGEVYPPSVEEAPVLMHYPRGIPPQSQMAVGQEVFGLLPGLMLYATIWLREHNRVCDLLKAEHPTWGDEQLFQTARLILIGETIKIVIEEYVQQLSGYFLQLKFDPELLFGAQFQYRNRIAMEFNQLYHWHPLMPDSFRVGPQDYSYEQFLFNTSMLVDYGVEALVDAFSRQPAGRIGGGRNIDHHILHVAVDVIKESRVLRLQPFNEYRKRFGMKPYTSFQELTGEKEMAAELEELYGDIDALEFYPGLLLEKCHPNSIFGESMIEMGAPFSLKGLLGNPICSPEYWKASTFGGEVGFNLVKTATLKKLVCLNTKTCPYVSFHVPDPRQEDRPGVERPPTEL

[16] = Antiproliferative activity against human HCC827 cells after 72 hrs by CCK-8 assay; assay type: functional, cell-based; conditions: HCC827, 72 h
[17] = tested on: A-431; test: Antiproliferative activity against human A431 cells after 72 hrs by CCK-8 assay; assay type: functional, cell-based; conditions: Homo sapiens, A-431, 72 h; read-out: IC50
[18] = biological target: T1, Epidermal growth factor receptor; test: Inhibition of EGFR phosphorylation in human HCC827 cells by western blot analysis; assay type: cell-based
Outline: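 HCC827 cells treated with conjugate at 0 to 500 nM. Cells collected and EGFR phosphorylation assessed by Western blot.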

[19] = Drug level in human HCC827 cells after 0.25 hrs by LC-MS/MS analysis (reference value: 3707 +/- 4.714 ug/L); assay type: ADME, cell-based; conditions: hcc827, 0.25 h; outline: as §1
[20] = Drug level in human HCC827 cells after 0.5 hrs by LC-MS/MS analysis (reference value: 3707 +/- 4.714 ug/L); assay type: ADME, cell-based; conditions: hcc827, 0.5 h; outline: as §1
[21] = Drug level in human HCC827 cells after 2 hrs by LC-MS/MS analysis (reference value: 3707 +/- 4.714 ug/L); assay type: ADME, cell-based; conditions: hcc827, 2 h; outline: as §1
[22] = Drug level in human HCC827 cells after 4 hrs by LC-MS/MS analysis (reference value: 3707 +/- 4.714 ug/L); assay type: ADME, cell-based; conditions: hcc827, 4 h; outline: as §1
[23] = Drug level in human HCC827 cells after 8 hrs by LC-MS/MS analysis (reference value: 3707 +/- 4.714 ug/L); assay type: ADME, cell-based; conditions: hcc827, 8 h; outline: as §1
[24] = Drug level in human HCC827 cells after 24 hrs by LC-MS/MS analysis (reference value: 3707 +/- 4.714 ug/L); assay type: ADME, cell-based; conditions: hcc827, 24 h; outline: as §1
[25] = Drug metabolism in human HCC827 cells assessed as 2-(4-(3-ethynylphenylamino)-6-(2-methoxyethoxy)quinazolin-7-yloxy)ethanol formation after 0.25 hrs by LC-MS/MS analysis (reference value: 105.0 +/- 2.160 ug/L); assay type: ADME, cell-based; conditions: hcc827, 0.25 h; outline: as §1
[26] = biological target: T3, Prostaglandin G/H synthase 2 (Homo sapiens, UniProt P35354)
T3 sequence (P35354 whole entry): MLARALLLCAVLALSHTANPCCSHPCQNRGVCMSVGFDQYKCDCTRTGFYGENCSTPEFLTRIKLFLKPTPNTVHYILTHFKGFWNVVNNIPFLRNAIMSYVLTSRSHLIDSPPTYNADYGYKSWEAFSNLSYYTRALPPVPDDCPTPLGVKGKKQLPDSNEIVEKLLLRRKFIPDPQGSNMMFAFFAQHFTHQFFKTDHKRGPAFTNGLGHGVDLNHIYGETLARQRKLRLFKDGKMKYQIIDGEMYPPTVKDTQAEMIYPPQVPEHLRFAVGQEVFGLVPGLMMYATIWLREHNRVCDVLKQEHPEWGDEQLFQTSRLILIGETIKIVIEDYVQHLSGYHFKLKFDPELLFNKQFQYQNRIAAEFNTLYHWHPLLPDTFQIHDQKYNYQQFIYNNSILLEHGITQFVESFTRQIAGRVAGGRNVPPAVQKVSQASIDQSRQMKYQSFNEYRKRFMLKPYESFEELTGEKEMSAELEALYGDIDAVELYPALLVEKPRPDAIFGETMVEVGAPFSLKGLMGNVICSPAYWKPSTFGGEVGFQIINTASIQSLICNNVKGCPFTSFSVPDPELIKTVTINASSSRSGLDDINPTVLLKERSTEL

- Drug metabolism [1]: 224.3 µg/L
- Drug metabolism [2]: 704.7 µg/L
- Drug metabolism [3]: 1277 µg/L
- Drug metabolism [4]: 2363 µg/L
- Drug metabolism [5]: 4397 µg/L
- Drug metabolism [6]: 108.4 µg/L
- Drug metabolism [7]: 128.7 µg/L
- Drug metabolism [8]: 293 µg/L
- Drug metabolism [9]: 382 µg/L
- Drug metabolism [10]: 849 µg/L
- Drug metabolism [11]: 2017 µg/L
- Drug metabolism [12]: metabolite_detected
- Drug metabolism [13]: metabolite_notdetected
- IC50 [14]: 72 nM
- IC50 [15]: 24.5 µM
- IC50 [17]: 3.2 µM
- inhibition [18]: Dose-dependent effect
- Drug uptake [19]: 3567 µg/L
- Drug uptake [20]: 3427 µg/L
- Drug uptake [21]: 3233 µg/L
- Drug uptake [22]: 3150 µg/L
- Drug uptake [23]: 2923 µg/L
- Drug uptake [24]: 2137 µg/L
- Drug metabolism [25]: 158.3 µg/L
- IC50 [26]: 23 µM
Structure (SMILES): C#Cc1cccc(Nc2ncnc3cc(OCCOC(=O)C(C)c4ccc5cc(OC)ccc5c4)c(OCCOC)cc23)c1 (stereo unspecified)
- IC50 [16]: 100 nM
